Source: PubChem (The Scripps Research Institute Molecular Screening Center)
CHO parental Ca = counter-screen: ATP calcium response change in parental CHO cells; parental CHO-K1, ATP-induced calcium, Fluo-8 fluorescence; inhibition, % at 5.6 µM; 330,000 compounds, 0.63% hits; AID 463079;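 active means inhibition above that plate's mean sample inhibition plus 3 SD, cut at about 26% in these data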;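 further: 0% = ATP-challenged DMSO wells and 100% = DMSO wells without ATP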
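Material: parental CHO cells / Compound: single nominal dose of 5.6 µM per compound / Signal: Fluo-8 fluorescence / Replicates: singlicate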
OX1R antag-1 = blocks the human orexin 1 receptor. O43613. CHO/OX1R cells, Fluo-8 calcium fluorescence, orexin A. inhibition, % at 5 µM. 330,000 compounds, 0.43% hits;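 active means inhibition above its plate's threshold, mean inhibition of all tested compounds on the plate plus 3 SD, cut at about 37% in these data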;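 further: 0% = orexin A challenge wells and 100% = SB-334867-A antagonist wells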
GalR3 antag = blocks the human galanin receptor 3 | O60755 | HEK293 GalR3-CNG cAMP membrane potential fluorescence; galR3 body fused to GalR1 C-terminus | inhibition, % at 3 µM | 360,000 compounds, 0.44% hits | AID 651719;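 active means inhibition above the screen-wide average plus 3 SD, cut at about 13% in these data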;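 further: forskolin and galanin both at EC90 stimulate the cells; cAMP rise reported by CNG channel membrane potential dye signal; 0% = forskolin plus galanin with DMSO and 100% = forskolin alone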
GPR7 antag = human neuropeptides B/W receptor 1 antagonism | GPR7-expressing cells, fluorescence antagonist assay | inhibition, % at 4.4 µM | 290,000 compounds, 1.1% hits | AID 1861; in the data active means inhibition above about 16%, passing the limit was not always enough;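 further: cells stimulated with the agonist NPW; 0% = agonist with vehicle and 100% = vehicle without agonist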
Target sequence (P48145 whole entry, looked up): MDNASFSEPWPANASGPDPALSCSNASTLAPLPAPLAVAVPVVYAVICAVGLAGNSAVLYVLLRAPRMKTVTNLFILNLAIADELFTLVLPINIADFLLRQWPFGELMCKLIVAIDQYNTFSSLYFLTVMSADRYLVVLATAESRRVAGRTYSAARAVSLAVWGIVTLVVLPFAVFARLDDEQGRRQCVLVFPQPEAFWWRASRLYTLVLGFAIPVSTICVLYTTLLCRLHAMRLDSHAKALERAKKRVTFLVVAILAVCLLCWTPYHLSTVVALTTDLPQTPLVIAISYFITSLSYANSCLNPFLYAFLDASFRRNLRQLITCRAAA
OX1R antag-2 = OX1R (human) antagonism | O43613 | inhibition, % at 6.6 µM | 330,000 compounds, 1.8% hits | OX1R-expressing cells, FRET antagonist read-out; in the data active means inhibition mostly above about 38%, no sharp cut-off; inactive means mostly below about 40%;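 further: 0% = agonist challenge alone and 100% = reference antagonist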
OX1R Ca confirm = OX1R (human) antagonism, confirmed; shares compounds with OX1R antag-1; CHO/OX1R cells, orexin A calcium Fluo-8 fluorescence; inhibition, % at 5 µM; 1,100 compounds, 38% hits; AID 492963; in the data active means inhibition above about 29%;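 further: 0% = agonist challenge alone and 100% = reference antagonist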
CHO Ca counter = signal in parental CHO cells, OX1R antagonist counter-screen; shares compounds with OX1R antag-1; parental CHO-K1, ATP-induced calcium, Fluo-8 fluorescence; inhibition, % at 5.6 µM; 1,100 compounds, 9.3% hits;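 active means inhibition above a per-plate limit, the mean inhibition of that plate's test compounds plus 3 SD, cut at about 25% in these data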;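 further: 0% = ATP challenge with DMSO and 100% = DMSO without ATP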
OX1R HTRF confirm = confirmation of human orexin 1 receptor antagonists, HTRF format | OX1R-expressing cells, HTRF antagonist assay | AID 492964 | inhibition, % at 6.6 µM | shares compounds with OX1R antag-2 | 1,800 compounds, 49% hits; in the data active means inhibition above about 55%;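 further: CHO cells expressing OX1R stimulated with orexin A at about EC80; 0% = agonist challenge alone and 100% = reference antagonist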
CHO-K1 HTRF = signal in parental CHO-K1 cells, OX1R antagonist counter-screen | shares compounds with OX1R antag-2 | HTRF counterscreen | 1,800 compounds, 48% hits | inhibition, % at 6.6 µM; in the data active means inhibition above about 17%;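 further: 0% = agonist challenge with vehicle and 100% = vehicle alone without agonist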
The depositor's hits bear a star; · = not tested or not shown. In the library only some 3.1% were active in any assay of this set; here they are far more common.

SMILES | CHO parental Ca | OX1R antag-1 | GalR3 antag | GPR7 antag | OX1R antag-2 | OX1R Ca confirm | CHO Ca counter | OX1R HTRF confirm | CHO-K1 HTRF
Cc1c(C(=O)Nc2ccccc2)c2ccc(C(F)(F)F)cc2n1O | -8 | 1 | -4 | · | 34 | · | · | · | ·
O=C(c1cccc(N2CCNC2=O)c1)N1CCCC(Nc2cccc(F)c2)C1 (centres undefined) | -9 | 33 | -3 | -4 | 98* | 68* | -4 | 71* | -31
CCn1c(=O)cc(SCC(=O)N2CCN(c3ccccc3F)CC2)c2ccccc21 | -11 | -30 | -5 | 11 | 13 | · | · | · | ·
Cc1ccc(S(=O)(=O)N(CCCO)CC(O)CON=C2c3ccccc3-c3ccccc32)cc1 (centres undefined) | -6 | 42* | 0 | -7 | 73* | 26 | -4 | 76* | 4
COc1cccc(CNC(=O)c2cccc(S(=O)(=O)N3CCN(c4ccc(F)cc4)CC3)c2)c1 | 12 | 24 | -3 | · | 22 | 26 | 3 | · | ·
COc1ccc(CN2CC[C@H]3C=CC[C@@H](C(=O)Nc4ccc(Cl)c(C(F)(F)F)c4)[C@H]3C2=O)cc1OC | -26 | 63* | 0 | · | 86* | 70* | -12 | 89* | 3
COc1ccc(C(=O)Nc2ccc(Cl)c(S(=O)(=O)Nc3ccccc3OC)c2)cc1 | -3 | 32 | -7 | 14 | 30 | 15 | 3 | · | ·
COc1ccc(S(=O)(=O)N2CCCC2C(=O)Nc2nc3c(s2)CCCC3)cc1 (centres undefined) | -36 | 45* | -1 | -11 | 95* | 44* | -5 | 88* | 2
O=C(N/N=C/c1cccc2ccccc12)c1cc2ccccc2o1 | · | · | -5 | 9 | · | · | · | · | ·
O=C(Nc1cc(Sc2ccccn2)cc([N+](=O)[O-])c1)c1ccc(Cl)cc1 | 20 | 40 | 2 | -8 | 94* | -21 | 12 | 34 | -2
Cc1cc(S(=O)(=O)N2CCCC(N3CCOCC3)C2)c(C)cc1Cl (centres undefined) | -18 | -37 | -7 | -18 | 6 | · | · | · | ·
Cc1ccc(C)c(OCCC(=O)NNC(=O)c2ccccc2)c1 | 8 | 18 | -3 | · | 14 | -4 | -3 | · | ·
O=C1NCC(c2ccccc2)C1C(=O)N/N=C\c1ccc(-c2cccc(Cl)c2Cl)o1 (centres undefined) | -6 | 87* | -3 | -7 | 101* | 69* | 2 | 87* | 0
CCN(C(=O)CO/N=C/c1ccc(OC)cc1OC)c1c(N)n(Cc2ccccc2)c(=O)[nH]c1=O | -25 | 69* | -1 | · | 92* | 67* | -9 | 93* | -2
COc1ccc(CNC(=O)COC(=O)[C@H](Cc2c[nH]c3ccccc23)NC(=O)c2cccs2)cc1 | 12 | 49* | -1 | 1 | 13 | 60* | 10 | · | ·
COc1ccc(/C=C2\SC(=S)N(CCC(=O)N3CCCCC3)C2=O)cc1 | -7 | -16 | -11 | -8 | 7 | · | · | · | ·
Cc1cc(-c2ccc3c(c2)COc2c4ccccc4nn2-3)on1 | -11 | -6 | -2 | · | 32 | · | · | · | ·
O=[N+]([O-])c1cccc(-c2nc(-c3cccs3)c(-c3cccs3)[nH]2)c1 | 9 | 38 | -7 | -4 | 99* | 13 | -3 | 74* | 7
Cc1ccc2cc(C)c3nnc(SCC(=O)Nc4nc5c(s4)CCCC5)n3c2c1C | -20 | 34 | 1 | -4 | 84* | 41* | -10 | 75* | 0
Nc1nc(CSc2nnnn2-c2ccccc2)nc(N2CCCc3ccccc32)n1 | -7 | 65* | -9 | 3 | 83* | 30* | 0 | 44 | -3
NC(=S)N/N=C/c1ccccc1OCc1cccc(Cl)c1 | -5 | 54* | · | -11 | 81* | 35* | 2 | 81* | 14
Cc1ccc(-c2ccc(/C=N\NC(=O)C3C(=O)NCC3c3ccccc3)o2)cc1Cl (centres undefined) | -5 | 29 | -1 | -5 | 69* | 48* | 5 | 61* | 11
